Reference: ChEMBL document CHEMBL1154352, “Toll-like receptor 7 selective synthetic oligoribonucleotide agonists: synthesis and structure-activity relationship studies” (J Med Chem, 2009)
Calls of active or inactive are those of the source. The rule behind the calls is not given here.

Experiments:
[1] = Metabolic stability in human serum assessed as full length product remaining after 10 mins by HPLC; assay type: ADME, cell-free; details: read-out: Stability
Procedure, shortened: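 About 0.5 A260 units compound in 1% human serum in PBS, 37 °C; aliquot taken at 10 min, analysed by anion-exchange HPLC for percent intact full-length product.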

[2] = biological target: T1, Toll-like receptor 7 (Homo sapiens) (UniProt Q9NYK1); test: Activation of human TLR7 expressed in HEK293XL assessed as fold induction of NF-kappaB activity at 50 ug/ml after 18 hrs by reporter gene assay relative to control
T1 sequence (whole entry): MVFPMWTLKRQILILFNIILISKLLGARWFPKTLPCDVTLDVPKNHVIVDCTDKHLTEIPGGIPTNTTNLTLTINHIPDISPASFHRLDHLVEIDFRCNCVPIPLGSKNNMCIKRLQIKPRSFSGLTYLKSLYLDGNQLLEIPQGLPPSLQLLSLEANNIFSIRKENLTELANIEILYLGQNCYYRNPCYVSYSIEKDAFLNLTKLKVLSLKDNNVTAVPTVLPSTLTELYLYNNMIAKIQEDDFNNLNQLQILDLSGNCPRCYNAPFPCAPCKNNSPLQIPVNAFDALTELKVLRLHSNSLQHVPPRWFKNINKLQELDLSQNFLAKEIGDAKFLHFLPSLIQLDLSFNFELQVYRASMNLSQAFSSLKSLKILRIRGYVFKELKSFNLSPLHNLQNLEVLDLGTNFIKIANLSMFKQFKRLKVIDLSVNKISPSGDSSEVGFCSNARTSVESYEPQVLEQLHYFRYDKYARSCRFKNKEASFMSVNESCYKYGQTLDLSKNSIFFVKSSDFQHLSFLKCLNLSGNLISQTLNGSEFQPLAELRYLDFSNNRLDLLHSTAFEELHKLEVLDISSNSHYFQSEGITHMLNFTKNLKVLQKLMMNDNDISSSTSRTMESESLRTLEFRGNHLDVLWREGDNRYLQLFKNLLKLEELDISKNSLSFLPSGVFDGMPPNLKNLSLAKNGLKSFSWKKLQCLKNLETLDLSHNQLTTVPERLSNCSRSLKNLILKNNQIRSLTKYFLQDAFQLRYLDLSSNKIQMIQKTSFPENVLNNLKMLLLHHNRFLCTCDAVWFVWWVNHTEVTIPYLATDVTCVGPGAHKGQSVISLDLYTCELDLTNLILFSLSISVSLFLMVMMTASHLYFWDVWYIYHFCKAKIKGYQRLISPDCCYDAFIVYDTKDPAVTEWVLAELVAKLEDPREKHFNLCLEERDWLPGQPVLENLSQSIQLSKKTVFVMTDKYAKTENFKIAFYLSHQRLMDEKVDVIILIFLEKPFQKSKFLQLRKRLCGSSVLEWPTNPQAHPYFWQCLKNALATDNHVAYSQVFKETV
Procedure, shortened: (§1)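 HEK293 cells stably expressing human TLR7 or TLR8, transiently transfected with SEAP reporter plasmid; medium replaced, SIMRA compounds added, 18 h incubation. Supernatant SEAP measured by QuantiBlue; expressed as fold increase in NF-κB activity over PBS control. Tabulated data at 50 μg/mL, representative of three independent experiments.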

[3] = biological target: T2, Toll-like receptor 8 (Homo sapiens) (UniProt Q9NR97); test: Activation of human TLR8 expressed in HEK293XL assessed as fold induction of NF-kappaB activity at 50 ug/ml after 18 hrs by reporter gene assay relative to control; procedure, shortened: as §1
T2 sequence (whole entry): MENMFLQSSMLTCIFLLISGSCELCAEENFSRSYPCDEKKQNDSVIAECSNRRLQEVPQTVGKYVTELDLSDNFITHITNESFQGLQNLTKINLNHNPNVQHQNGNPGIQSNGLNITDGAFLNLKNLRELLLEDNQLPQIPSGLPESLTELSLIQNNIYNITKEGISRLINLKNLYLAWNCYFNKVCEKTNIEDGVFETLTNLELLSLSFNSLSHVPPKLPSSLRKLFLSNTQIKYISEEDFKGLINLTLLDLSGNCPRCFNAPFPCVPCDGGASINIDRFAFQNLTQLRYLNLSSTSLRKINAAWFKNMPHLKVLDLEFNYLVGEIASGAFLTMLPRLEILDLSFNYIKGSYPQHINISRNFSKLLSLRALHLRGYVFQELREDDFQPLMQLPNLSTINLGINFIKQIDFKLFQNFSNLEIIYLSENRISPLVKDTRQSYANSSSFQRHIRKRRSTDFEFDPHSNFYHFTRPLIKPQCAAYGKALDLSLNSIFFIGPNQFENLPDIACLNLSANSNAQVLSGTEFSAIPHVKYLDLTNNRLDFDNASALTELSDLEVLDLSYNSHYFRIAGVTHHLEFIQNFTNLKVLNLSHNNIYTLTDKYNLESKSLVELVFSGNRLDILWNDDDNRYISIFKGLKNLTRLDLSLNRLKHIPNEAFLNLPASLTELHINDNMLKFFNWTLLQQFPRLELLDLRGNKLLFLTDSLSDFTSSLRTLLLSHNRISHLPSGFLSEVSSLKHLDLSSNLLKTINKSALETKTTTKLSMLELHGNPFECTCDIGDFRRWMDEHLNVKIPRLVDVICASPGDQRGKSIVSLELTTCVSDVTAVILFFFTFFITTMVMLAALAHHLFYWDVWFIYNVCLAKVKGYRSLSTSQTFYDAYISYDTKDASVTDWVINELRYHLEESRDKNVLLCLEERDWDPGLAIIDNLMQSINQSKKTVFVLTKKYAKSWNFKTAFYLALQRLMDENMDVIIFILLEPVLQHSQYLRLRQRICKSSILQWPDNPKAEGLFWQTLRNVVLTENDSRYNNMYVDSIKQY

[4] = species on record: Homo sapiens; test: Ratio of human TLR7 activity to human TLR8 activity
Procedure, shortened: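 TLR7/TLR8 ratio computed from fold NF-κB (SEAP reporter) activation in HEK293 cells stably expressing human TLR7 versus TLR8, compounds at 50 μg/mL, 18 h exposure; representative of three independent experiments.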

[5] = test system: Splenocyte; test: Immunomodulatory activity in C57BL/6 mouse splenocytes bearing TLR7 receptor assessed as IL6 release at 100 ug/ml after 24 hrs by ELISA; assay type: functional, cell-based
Procedure, shortened: (§2)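 C57BL/6 splenocytes in RPMI 1640 with 10% FBS, penicillin/streptomycin, 2 mM L-glutamine, plated at 5 × 10^6 cells/mL; compounds in PBS added, 37 °C for 24 h. Supernatant IL-12 and IL-6 by ELISA; representative of three independent experiments.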

[6] = test system: Splenocyte; test: Immunomodulatory activity in C57BL/6 mouse splenocytes bearing TLR7 receptor assessed as IL12 release at 100 ug/ml after 24 hrs by ELISA; assay type: functional, cell-based; procedure, shortened: as §2
[7] = test system: PBMC; test: Immunomodulatory activity in human PBMC assessed as induction of TNFalpha at 100 ug/ml after 24 hrs; assay type: functional, cell-based
Procedure, shortened: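 Human PBMCs plated at 5 × 10^6 cells/mL; compounds dissolved in PBS added at various concentrations, 37 °C for 24 h. Supernatant cytokines/chemokines quantified with human Luminex multiplex kit.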

remaining at 10 min [1] [%] | fold change (FC) [2] | fold change (FC) [3] | Ratio [4] | Activity [5] | Activity [6] | Compound | Activity [7] [pg/mL]
78 | 26.6 | 0.9 | 29.6 | Active | Active | Nc1ccn([C@@H]2O[C@H](COP(=O)(S)O[C@H]3[C@@H](O)[C@H](n4cnc5c(N)ncnc54)O[C@@H]3CO)[C@@H](OP(=O)(S)OC[C@H]3O[C@@H](n4ccc5c(=O)[nH]c(N)nc54)[C@H](O)[C@@H]3OP(=O)(S)OC[C@H]3O[C@@H](n4ccc(N)nc4=O)[C@H](O)[C@@H]3OP(=O)(S)OC[C@H]3O[C@@H](n4ccc(=O)[nH]c4=O)[C@H](O)[C@@H]3OP(=O)(S)OC[C@H]3O[C@@H](n4ccc5c(=O)[nH]c(N)nc54)[C@H](O)[C@@H]3OP(=O)(S)OC[C@H]3O[C@@H](n4cnc5c(N)ncnc54)[C@H](O)[C@@H]3OP(=O)(S)OC[C@H]3O[C@@H](n4ccc5c(=O)[nH]c(N)nc54)[C@H](O)[C@@H]3OP(=O)(S)OC[C@H]3O[C@@H](n4ccc(N)nc4=O)[C@H](O)[C@@H]3OP(=O)(S)OC[C@H]3O[C@@H](n4ccc(=O)[nH]c4=O)[C@H](O)[C@@H]3OP(=O)(S)OC[C@H]3O[C@@H](n4ccc(=O)[nH]c4=O)[C@H](O)[C@@H]3OP(=O)(S)OCC(O)COP(=O)(S)O[C@H]3[C@@H](O)[C@H](n4ccc(=O)[nH]c4=O)O[C@@H]3COP(=O)(S)O[C@H]3[C@@H](O)[C@H](n4ccc(=O)[nH]c4=O)O[C@@H]3COP(=O)(S)O[C@H]3[C@@H](O)[C@H](n4ccc(N)nc4=O)O[C@@H]3COP(=O)(S)O[C@H]3[C@@H](O)[C@H](n4ccc5c(=O)[nH]c(N)nc54)O[C@@H]3COP(=O)(S)O[C@H]3[C@@H](O)[C@H](n4cnc5c(N)nc(N)nc54)O[C@@H]3COP(=O)(S)O[C@H]3[C@@H](O)[C@H](n4ccc5c(=O)[nH]c(N)nc54)O[C@@H]3COP(=O)(S)O[C@H]3[C@@H](O)[C@H](n4ccc(=O)[nH]c4=O)O[C@@H]3COP(=O)(S)O[C@H]3[C@@H](O)[C@H](n4ccc(N)nc4=O)O[C@@H]3COP(=O)(S)O[C@H]3[C@@H](O)[C@H](n4ccc5c(=O)[nH]c(N)nc54)O[C@@H]3COP(=O)(S)O[C@H]3[C@@H](O)[C@H](n4ccc(N)nc4=O)O[C@@H]3COP(=O)(S)O[C@H]3[C@@H](O)[C@H](n4cnc5c(N)ncnc54)O[C@@H]3CO)[C@H]2O)c(=O)n1 (some centres undefined) | 1410
72 | 27.6 | 0.4 | 69 | Active | Active | Nc1ccn([C@@H]2O[C@H](CO)[C@@H](OP(=O)(S)OC[C@H]3O[C@@H](n4ccc(=O)[nH]c4=O)[C@H](O)[C@@H]3OP(=O)(S)OC[C@H]3O[C@@H](n4ccc5c(=O)[nH]c(N)nc54)[C@H](O)[C@@H]3OP(=O)(S)OC[C@H]3O[C@@H](n4cnc5c(N)ncnc54)[C@H](O)[C@@H]3OP(=O)(S)OC[C@H]3O[C@@H](n4ccc5c(=O)[nH]c(N)nc54)[C@H](O)[C@@H]3OP(=O)(S)OC[C@H]3O[C@@H](n4cnc5c(N)ncnc54)[C@H](O)[C@@H]3OP(=O)(S)OC[C@H]3O[C@@H](n4cnc5c(N)ncnc54)[C@H](O)[C@@H]3OP(=O)(S)OC[C@H]3O[C@@H](n4ccc5c(=O)[nH]c(N)nc54)[C@H](O)[C@@H]3OP(=O)(S)OC[C@H]3O[C@@H](n4ccc(N)nc4=O)[C@H](O)[C@@H]3OP(=O)(S)OC[C@H]3O[C@@H](n4ccc(=O)[nH]c4=O)[C@H](O)[C@@H]3OP(=O)(S)OC[C@H]3O[C@@H](n4ccc(=O)[nH]c4=O)[C@H](O)[C@@H]3OP(=O)(S)OCC(O)COP(=O)(S)O[C@H]3[C@@H](O)[C@H](n4ccc(=O)[nH]c4=O)O[C@@H]3COP(=O)(S)O[C@H]3[C@@H](O)[C@H](n4ccc(=O)[nH]c4=O)O[C@@H]3COP(=O)(S)O[C@H]3[C@@H](O)[C@H](n4ccc(N)nc4=O)O[C@@H]3COP(=O)(S)O[C@H]3[C@@H](O)[C@H](n4ccc5c(=O)[nH]c(N)nc54)O[C@@H]3COP(=O)(S)O[C@H]3[C@@H](O)[C@H](n4cnc5c(N)ncnc54)O[C@@H]3COP(=O)(S)O[C@H]3[C@@H](O)[C@H](n4cnc5c(N)ncnc54)O[C@@H]3COP(=O)(S)O[C@H]3[C@@H](O)[C@H](n4ccc5c(=O)[nH]c(N)nc54)O[C@@H]3COP(=O)(S)O[C@H]3[C@@H](O)[C@H](n4cnc5c(N)ncnc54)O[C@@H]3COP(=O)(S)O[C@H]3[C@@H](O)[C@H](n4ccc5c(=O)[nH]c(N)nc54)O[C@@H]3COP(=O)(S)O[C@H]3[C@@H](O)[C@H](n4ccc(=O)[nH]c4=O)O[C@@H]3COP(=O)(S)O[C@H]3[C@@H](O)[C@H](n4ccc(N)nc4=O)O[C@@H]3CO)[C@H]2O)c(=O)n1 (some centres undefined) | 818
